Assay outcomes: PubChem, several laboratories
TNAP act hi DEA = TNAP (human) activation, high acceptor. 200,000 tested, under 10 active. purified TNAP, CDP-star luminescence, 1 M DEA, 30 min; stronger effect = higher value; 0 = EDTA background, 1 = DMSO-only activity. activation factor at 20 µM. AID 1136;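 active means activation factor at least 2 at 20 µM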
Target sequence (P05186 whole entry, looked up): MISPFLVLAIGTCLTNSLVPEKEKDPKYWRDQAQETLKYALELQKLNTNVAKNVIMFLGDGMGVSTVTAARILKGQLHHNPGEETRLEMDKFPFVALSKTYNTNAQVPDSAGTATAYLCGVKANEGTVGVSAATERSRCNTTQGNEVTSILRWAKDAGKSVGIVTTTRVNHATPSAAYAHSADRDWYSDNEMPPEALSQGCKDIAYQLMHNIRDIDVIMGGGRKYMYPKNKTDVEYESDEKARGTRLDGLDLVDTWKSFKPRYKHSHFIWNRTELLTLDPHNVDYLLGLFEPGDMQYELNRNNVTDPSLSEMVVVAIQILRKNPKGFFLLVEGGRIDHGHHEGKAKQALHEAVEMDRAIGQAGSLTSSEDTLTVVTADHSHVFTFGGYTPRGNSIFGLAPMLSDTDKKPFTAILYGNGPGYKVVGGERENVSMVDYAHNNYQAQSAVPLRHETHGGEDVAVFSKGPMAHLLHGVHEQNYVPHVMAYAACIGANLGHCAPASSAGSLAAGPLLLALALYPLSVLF
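Test system – human TNAP · Doses – 20 µM single point · Incubation – 30 min, room temperature · Signal – luminescent substrate turnover signal · Read-out basis – activation factor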
HCT116 bCat-KO = beta-catenin-lacking colon tumor cell growth suppression | HCT116 beta-catenin knockout viability, CellTiter-Glo, 60 h; stronger effect = lower value | viability, % at 10 µM | AID 818 | 140,000 tested, 1.5% active;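 active means viability at or under a set limit, the compound median less 4 SD, cut at about 6% in these data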;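 further: 0% = Hyamine 1622 control at 20 µM and 100% = untreated cell control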
PTEN del growth = growth suppressors of cells with PTEN tumor suppressor deletion | HCT116 PTEN-null viability, CellTiter-Glo, 60 h; stronger effect = lower value | 140,000 tested, 1.2% active | viability, % at 10 µM;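 active means viability at or below a set limit, 4 SD under the median of all tested compounds, cut at about 3.7% in these data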;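 further: PTEN knockout HCT116 line with beta catenin targeted HCT116 as companion control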
TNAP inh hi DEA = blocks human TNAP under high phosphate acceptor concentration; purified TNAP, CDP-star luminescence, 1 M DEA; inhibition, % at 20 µM; 200,000 tested, 0.03% active; AID 1135;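 active means over 50% inhibition of tissue-nonspecific alkaline phosphatase at 20 µM in the single-dose screen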;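 further: plate controls were DMSO wells for no effect and EDTA-quenched wells as full inhibition for full effect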
L major viab = Leishmania major promastigote growth inhibition; Leishmania major promastigotes, resazurin fluorescence viability; inhibition, % at 10 µM; 200,000 tested, 9% active; AID 1063; in the data active means inhibition above about 50%;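 further: promastigotes grown with compound for 44 hours at 28 °C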
TNAP inh noacc = blocks human TNAP activity with no phosphate acceptor present; P05186; purified TNAP, CDP-star luminescence, 30 min; inhibition, % at 20 µM; 200,000 tested, 0.26% active;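 active means tissue-nonspecific alkaline phosphatase inhibition above about 50% at 20 µM in the single-dose screen, limit read from the data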;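 further: 0% = DMSO negative control and 100% = EDTA positive control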
* = called active by the depositor; · = not tested or not shown. Hits are enriched below; roughly 9.6% of the tested compounds scored in any of these assays.

SMILES	TNAP act hi DEA	HCT116 bCat-KO	PTEN del growth	TNAP inh hi DEA	L major viab	TNAP inh noacc
O=C(Nc1ccc(CN2CCOCC2)cc1)c1cc2ccccc2o1	1	65	74	3	9	0
CN(C)c1ccc(/C=C2\C(=O)N(c3ccc([N+](=O)[O-])cc3)N=C2N2CCOCC2)cc1	·	·	·	·	80*	·
Cn1c(SCC(=O)N2CCN(c3ccccc3)CC2)nnc1-c1c[nH]c2ccccc12	1	50	51	-1	17	8
Fc1ccc2[nH]c3c(Cl)ncnc3c2c1	1.1	·	·	-5	-2	-7
CSc1nc2ccc(NC(=O)c3ccc(Cl)s3)cc2s1	1.1	·	·	-6	-6	-6
CC(C)(C)C(=O)NC(=S)NNC(=O)c1ccc(-c2ccccc2)cc1	1.1	·	·	-10	97*	-96
CCC(=O)NC(c1ccc(C)cc1)c1cc([N+](=O)[O-])c2cccnc2c1O (stereo not given)	0.8	13	5	23	-8	-14
CC(C)CC(=O)N1CC(C)N(C(=O)CC(C)C)CC1C (stereo not given)	1	86	87	-4	-4	-2
CCCCCCCCNC(=O)c1cccnc1SCC(=O)Nc1ccccc1OC	1	92	95	-4	82*	-58
COc1ccc2c(CC(=O)NCCN3C(=O)S/C(=C\c4cccnc4)C3=O)coc2c1	1	·	·	2	8	5
Cc1ccccc1N=C1SC(CC(=O)Nc2ccc3ccccc3c2)C(=O)N1Cc1ccccn1 (stereo not given)	1	53	41	-1	98*	-10
COc1ccc(Nc2cc(C)nc3ccccc23)cc1	1	53	53	2	86*	-4
CCOC(=O)c1c(C)n(-c2ccc(C)cc2)c2c(C(C(C)=O)C(=O)O)c(Br)c(O)c(O)c12 (stereo not given)	1	48	64	4	50*	7
O=C(c1cccnc1)N1CCN(c2c(Cl)cccc2[N+](=O)[O-])CC1	1	82	79	0	-5	-5
Cc1ccccc1-c1nnn(CC(=O)N2CCN(S(=O)(=O)c3ccc(Cl)cc3)CC2)n1	1.1	72	59	-8	53*	0
CCCC(O)(CCC)C(=O)NN(C(=O)CCl)c1ccccc1	1	61	61	-2	52*	-26
CC(=O)Nc1ccc(S(=O)(=O)Nc2ccc(N3CCOCC3)cc2)cc1	1	99	103	-3	-1	-8
Cc1ccccc1NC(=S)NCCC(c1ccccc1)c1ccccc1	1.2	95	71	-20	30	-28
CC1=C(C(=O)Nc2ccc([N+](=O)[O-])cc2)C(c2cccc(C(F)(F)F)c2)NC(=S)N1c1ccccc1 (stereo not given)	1	1.4*	1.9*	-4	38	-3
CCCN1C(=O)/C(=N\OCC(=O)Nc2ccc(C(C)C)cc2)c2ccccc21	1	93	87	0	-6	-10
COc1ccc(CN2CCCC(CNC(=O)c3ccc(F)cc3)C2)c(C)c1C (stereo not given)	1	·	·	-4	80*	-6
O=C(O)/C=C/C(=O)Nc1ccc(NC(=O)c2ccccc2)c(Cl)c1	1	·	·	-5	-2	-3
Cc1ccc(N2C(=O)c3ccccc3C2Nc2cccnc2)nc1 (stereo not given)	1	89	86	-1	69*	-3
CN(C)/C=C/C(=O)c1ccc(Br)s1	1	·	·	-2	-1	-3
NNc1ccc(Cc2ccc(Cl)cc2Cl)nn1	1	·	·	-3	91*	7
SMILES	TNAP act hi DEA	HCT116 bCat-KO	PTEN del growth	TNAP inh hi DEA	L major viab	TNAP inh noacc
CCCN1Cc2cccc(C(=O)Nc3ccc4c(c3)OCO4)c2C1=O	1	92	95	-5	-3	-9
COc1ccc(S(=O)(=O)NCc2ccccn2)cc1Cl	1	106	111	2	0	-4
CCOC(=O)N1CCN(CC(=O)Nc2cc(OC)c(OC)cc2C#N)CC1	1.1	·	·	-7	-7	-17
O=C(/C=C/c1ccc(Br)cc1)NC1CCCCCC1	1	100	99	-4	-4	-9
COc1ccccc1C(=O)N/C(=C/c1ccc(Br)cc1)C(=O)N1CCCC1	1	·	·	-3	4	3
CC(NCc1ccc(F)cc1)C(=O)Nc1cc(S(=O)(=O)N2CCCCC2)ccc1Cl (stereo not given)	1	·	·	-2	62*	-3
COc1cccc(N=Nc2c(N)[nH][nH]c2=O)c1	0.9	99	96	6	-9	-11
O=C(CCN1C(=O)c2cccc3cccc(c23)C1=O)NCc1cccnc1	1	·	·	-2	5	7
COc1cccc(CN(C)C(=O)c2cc(COc3ccc4ncccc4c3)on2)c1	1.1	·	·	-8	16	-8
COc1ccc(S(=O)(=O)N(CC(=O)Nc2ccc(S(=O)(=O)N3CCOCC3)cc2)Cc2ccc(F)cc2)cc1	1.1	73	77	-8	97*	-47
CC1(C)Cc2c(c(-c3ccco3)nc3sc4c(NCCN5CCOCC5)ncnc4c23)CO1	0.9	1.6*	1.4*	5	11	8
Nc1nnnn1/N=C/C(Br)=C/c1ccccc1	1	7	3.2*	-4	35	-16
CC(C)Cn1c(C(C)C)nc([N+](=O)[O-])c1Sc1ccc(Cl)cn1	1	77	63	-3	41	-9
Cc1ccc(NC(=O)CCC(=O)OCc2ccc(Br)cc2)cc1	1	87	99	-2	-3	-8
COc1ccc(Nc2nc(OC)nc(N3CCN(c4ccc(OC)cc4)CC3)n2)cc1	1	89	84	-3	-1	-10
COC(=O)c1cccc(NC(=O)NC2CCCN2S(=O)(=O)c2ccc(Cl)cc2)c1 (stereo not given)	1.1	99	101	-6	76*	-15
COc1cc(C(=O)NCC(=O)N/N=C(/C)c2cccs2)cc(OC)c1OC	1	96	89	1	65*	-21
CC(C)CCN1CCN(C2CCN(c3ccccc3)CC2)CC1CCO (stereo not given)	1	·	·	1	89*	-8
Cn1c(-c2cccc(Br)c2)n[nH]c1=O	1.1	·	·	-8	-2	20
CC(C)CNC(=S)NC1CC2CCCC(C1)N2Cc1cccs1 (stereo not given)	1	95	95	-3	94*	-10
CC(=O)Nc1nc2ccccc2n1CCOc1ccccc1Cl	1	27	25	-4	99*	-6
C=CCn1c(=N)n(CC(=O)c2ccc(Br)s2)c2ccccc21	1	46	46	-1	97*	-5
